# What was measured:
# Type in all cases: functional
# [1] = test system: Streptococcus pneumoniae; assay: Antimicrobial activity against drug-susceptible Streptococcus pneumoniae 2 after 20 hrs by agar dilution method; settings: Streptococcus pneumoniae, 20 h; read-out: MIC
# Procedure, shortened: (§1)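 Streptococci, H. influenzae and M. catarrhalis were precultured on blood agar plates. Suspensions of about 10⁶ CFU/ml were inoculated onto sensitivity disk agar supplemented with 5% horse blood and incubated at 37 °C for 20 h. MIC was read as the lowest drug concentration with no visible growth.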
# [2] = test system: Streptococcus pneumoniae; assay: Antimicrobial activity against Streptococcus pneumoniae 10 expressing mefA after 20 hrs by agar dilution method; settings: Streptococcus pneumoniae, 20 h; read-out: MIC; procedure, shortened: as §1
# [3] = test system: Streptococcus pneumoniae; assay: Antimicrobial activity against Streptococcus pneumoniae 5 constitutively expressing ermB/mefA after 20 hrs by agar dilution method; settings: Streptococcus pneumoniae, 20 h; read-out: MIC; procedure, shortened: as §1
# [4] = test system: Staphylococcus aureus; assay: Antimicrobial activity against Staphylococcus aureus 5 expressing inducible ermB after 20 hrs by agar dilution method; settings: Staphylococcus aureus, 20 h; read-out: MIC
# Procedure, shortened: (§2)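 Agar dilution MIC. S. aureus seed culture was grown in sensitivity test broth. Cell suspension (about 10⁶ CFU/ml) was inoculated onto sensitivity disk agar with 5% horse blood and incubated at 37 °C for 20 h. MIC was the lowest drug concentration that prevented visible growth.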
# [5] = test system: Streptococcus pyogenes; assay: Antimicrobial activity against Streptococcus pyogenes 2 constitutively expressing ermB after 20 hrs by agar dilution method; procedure, shortened: as §1
# [6] = test system: Streptococcus pyogenes; assay: Antimicrobial activity against drug-susceptible Streptococcus pyogenes 1 after 20 hrs by agar dilution method; settings: Streptococcus pyogenes, 20 h; read-out: MIC; procedure, shortened: as §1
# [7] = test system: Streptococcus pneumoniae; assay: Antimicrobial activity against Streptococcus pneumoniae 7 expressing inducible ermB after 20 hrs by agar dilution method; settings: Streptococcus pneumoniae, 20 h; read-out: MIC; procedure, shortened: as §1
# [8] = test system: Staphylococcus aureus; assay: Antimicrobial activity against drug-susceptible Staphylococcus aureus 3 after 20 hrs by agar dilution method; settings: Staphylococcus aureus, 20 h; read-out: MIC; procedure, shortened: as §2
# [9] = test system: Haemophilus influenzae; assay: Antimicrobial activity against drug-susceptible Haemophilus influenzae 2 after 20 hrs by agar dilution method; settings: Haemophilus influenzae, 20 h; read-out: MIC; procedure, shortened: as §1
# [10] = test system: Staphylococcus aureus; assay: Antimicrobial activity against drug-susceptible Staphylococcus aureus 209P JC-1 after 20 hrs by agar dilution method; settings: Staphylococcus aureus, 209P, 20 h; read-out: MIC; procedure, shortened: as §2
# [11] = test system: Haemophilus influenzae; assay: Antimicrobial activity against drug-susceptible Haemophilus influenzae 4 after 20 hrs by agar dilution method; settings: Haemophilus influenzae, 20 h; read-out: MIC; procedure, shortened: as §1
# [12] = test system: Streptococcus pneumoniae; assay: Antimicrobial activity against Streptococcus pneumoniae 6 constitutively expressing ermB after 20 hrs by agar dilution method; settings: Streptococcus pneumoniae, 20 h; read-out: MIC; procedure, shortened: as §1
# [13] = test system: Staphylococcus aureus; assay: Antimicrobial activity against Staphylococcus aureus 6 expressing inducible ermB after 20 hrs by agar dilution method; procedure, shortened: as §2
# [14] = test system: Haemophilus influenzae; assay: Antimicrobial activity against drug-susceptible Haemophilus influenzae 3 after 20 hrs by agar dilution method; settings: Haemophilus influenzae, 20 h; read-out: MIC; procedure, shortened: as §1
# [15] = test system: Haemophilus influenzae; assay: Antimicrobial activity against drug-susceptible Haemophilus influenzae 1 after 20 hrs by agar dilution method; settings: Haemophilus influenzae, 20 h; read-out: MIC; procedure, shortened: as §1
# [16] = test system: Staphylococcus aureus; assay: Antimicrobial activity against drug-susceptible Staphylococcus aureus 2 after 20 hrs by agar dilution method; settings: Staphylococcus aureus, 20 h; read-out: MIC; procedure, shortened: as §2
# [17] = test system: Streptococcus pneumoniae; assay: Antimicrobial activity against Streptococcus pneumoniae 9 expressing mefA after 20 hrs by agar dilution method; settings: Streptococcus pneumoniae, 20 h; read-out: MIC; procedure, shortened: as §1
# [18] = test system: Streptococcus pyogenes; assay: Antimicrobial activity against Streptococcus pyogenes 3 expressing mefA after 20 hrs by agar dilution method; settings: Streptococcus pyogenes, 20 h; read-out: MIC; procedure, shortened: as §1
# [19] = test system: Streptococcus pneumoniae; assay: Antimicrobial activity against drug-susceptible Streptococcus pneumoniae DP1 Type1 after 20 hrs by agar dilution method; settings: Streptococcus pneumoniae, 20 h; read-out: MIC; procedure, shortened: as §1
# [20] = test system: Streptococcus pneumoniae; assay: Antimicrobial activity against Streptococcus pneumoniae 8 expressing inducible ermB after 20 hrs by agar dilution method; settings: Streptococcus pneumoniae, 20 h; read-out: MIC; procedure, shortened: as §1
# [21] = test system: Staphylococcus aureus; assay: Antimicrobial activity against Staphylococcus aureus 4 constitutively expressing ermA after 20 hrs by agar dilution method; procedure, shortened: as §2
# [22] = test system: Moraxella catarrhalis; assay: Antimicrobial activity against drug-susceptible Moraxella catarrhalis 2 after 20 hrs by agar dilution method; settings: Moraxella catarrhalis, 20 h; read-out: MIC; procedure, shortened: as §1
# [23] = test system: Moraxella catarrhalis; assay: Antimicrobial activity against drug-susceptible Moraxella catarrhalis 1 after 20 hrs by agar dilution method; settings: Moraxella catarrhalis, 20 h; read-out: MIC; procedure, shortened: as §1
MIC [1],MIC [2],MIC [3],MIC [4],MIC [5],MIC [6],MIC [7],MIC [8],MIC [9],MIC [10],MIC [11],MIC [12],MIC [13],MIC [14],MIC [15],MIC [16],MIC [17],MIC [18],MIC [19],MIC [20],Compound,also measured
0.25 µg/mL,0.13 µg/mL,> 128 µg/mL,1 µg/mL,> 128 µg/mL,0.25 µg/mL,4 µg/mL,1 µg/mL,4 µg/mL,0.5 µg/mL,> 128 µg/mL,> 128 µg/mL,2 µg/mL,> 128 µg/mL,> 128 µg/mL,2 µg/mL,0.25 µg/mL,1 µg/mL,0.25 µg/mL,4 µg/mL,CCOC(=O)[C@H]1[C@H](C)O[C@@H](O[C@H]2[C@H](N(C)C)[C@@H](O)[C@H](O[C@H]3[C@@H](CC=O)C[C@@H](C)[C@@H](OC(C)=O)CN(CCCCc4ccccc4)CCC[C@@H](C)OC(=O)C[C@@H](OC(=O)CC)[C@@H]3OC)O[C@@H]2C)C[C@@]1(C)OC(C)=O,MIC [21]: > 128 µg/mL; MIC [22]: 2 µg/mL; MIC [23]: 1 µg/mL
1 µg/mL,1 µg/mL,> 128 µg/mL,1 µg/mL,> 128 µg/mL,0.5 µg/mL,> 128 µg/mL,1 µg/mL,4 µg/mL,1 µg/mL,16 µg/mL,> 128 µg/mL,2 µg/mL,16 µg/mL,> 128 µg/mL,2 µg/mL,1 µg/mL,1 µg/mL,0.5 µg/mL,> 128 µg/mL,CCOC(=O)[C@H]1[C@H](C)O[C@@H](O[C@H]2[C@H](N(C)C)[C@@H](O)[C@H](O[C@H]3[C@@H](CC=O)C[C@@H](C)[C@@H](OC(C)=O)CN(CCCCc4ccccc4)CCN(C)C(=O)C[C@@H](OC(=O)CC)[C@@H]3OC)O[C@@H]2C)C[C@@]1(C)OC(C)=O,MIC [21]: > 128 µg/mL; MIC [22]: 1 µg/mL; MIC [23]: 1 µg/mL
0.5 µg/mL,0.5 µg/mL,> 128 µg/mL,0.5 µg/mL,> 128 µg/mL,0.5 µg/mL,16 µg/mL,1 µg/mL,8 µg/mL,1 µg/mL,16 µg/mL,> 128 µg/mL,1 µg/mL,> 128 µg/mL,> 128 µg/mL,2 µg/mL,0.5 µg/mL,2 µg/mL,0.13 µg/mL,16 µg/mL,CCOC(=O)[C@H]1[C@H](C)O[C@@H](O[C@H]2[C@H](N(C)C)[C@@H](O)[C@H](O[C@H]3[C@@H](CC=O)C[C@@H](C)[C@@H](OC(C)=O)CN(C)CCN(CCCCc4ccccc4)C(=O)C[C@@H](OC(=O)CC)[C@@H]3OC)O[C@@H]2C)C[C@@]1(C)OC(C)=O,MIC [21]: > 128 µg/mL; MIC [22]: 2 µg/mL; MIC [23]: 1 µg/mL
0.5 µg/mL,0.5 µg/mL,> 128 µg/mL,1 µg/mL,> 128 µg/mL,0.5 µg/mL,> 128 µg/mL,1 µg/mL,2 µg/mL,0.5 µg/mL,8 µg/mL,> 128 µg/mL,2 µg/mL,8 µg/mL,> 128 µg/mL,2 µg/mL,1 µg/mL,1 µg/mL,0.5 µg/mL,> 128 µg/mL,CCOC(=O)[C@H]1[C@H](C)O[C@@H](O[C@H]2[C@H](N(C)C)[C@@H](O)[C@H](O[C@H]3[C@@H](CC=O)C[C@@H](C)[C@@H](OC(C)=O)CN(CCCCc4ccccc4)CCNC(=O)C[C@@H](OC(=O)CC)[C@@H]3OC)O[C@@H]2C)C[C@@]1(C)OC(C)=O,MIC [21]: > 128 µg/mL; MIC [22]: 1 µg/mL; MIC [23]: 0.5 µg/mL

# — ChEMBL document CHEMBL1151705, “Novel azalides derived from 16-membered macrolides. Part II: Isolation of the linear 9-formylcarboxylic acid and its sequential macrocyclization with an amino alcohol or an azidoamine” (2008)
